The values below come from ChEMBL document CHEMBL1145465, “PhoU is a persistence switch involved in persister formation and tolerance to multiple antibiotics and stresses in Escherichia coli” (2007).

Converted amounts (≈) assume the structure as drawn. The source made the active and inactive calls.

Assay [1] relates to Escherichia coli. In words: Antibacterial activity against Escherichia coli K12 mutant JHU313 containing plasmid vector after 16 hrs by serial dilution method. Type of assay: functional. Particulars: K12, 16 h. In short, it runs like this:
(§1)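 Twofold serial antibiotic dilutions in LB broth were seeded with 10⁶–10⁷ bacteria/ml from log-phase culture and incubated 16 h at 37°C. MIC was taken as the lowest concentration with no visible growth. MBC was taken as the concentration giving a 100-fold CFU drop from the inoculum.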

In assay [2] the test system is Escherichia coli. In words: Antibacterial activity against Escherichia coli K12 PhoU wild type W3110 at 1 ug/ml after 48 hrs by disc diffusion method. (A growth-free zone around the sample is the usual read-out of agar diffusion tests.)
For assay [3], the system named is Escherichia coli. In words: Antibacterial activity against Escherichia coli K12 PhoU wild type W3110 at 0.5 ug/ml after 48 hrs by disc diffusion method. Type of assay: functional. In short, it runs like this: (§2)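 Kirby-Bauer disc assay. Log-phase LB culture (10⁸ bacteria) was spread for confluent growth on LB agar. 7 mm nitrocellulose discs soaked in antibiotic at the listed concentrations were laid on the agar. Inhibition zone diameter (mm) was measured after 48 h at 37°C.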

Assay [4] concerns Escherichia coli. In words: Antibacterial activity against Escherichia coli K12 mutant JHU313 containing plasmid vector at 0.5 ug/ml after 48 hrs by disc diffusion method. Type of assay: functional. In short, it runs like this:
(§3)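 Kirby-Bauer disc assay: log-phase LB culture was spread on LB agar for confluent growth. 7-mm nitrocellulose discs were soaked in antibiotic at the listed concentration and placed on the agar. After 48 h at 37°C, the diameter of the inhibition zone was measured in mm.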

Assay [5] has as its system Escherichia coli. In words: Antibacterial activity against Escherichia coli K12 mutant JHU313 containing plasmid PhoU at 0.5 ug/ml after 48 hrs by disc diffusion method. Type of assay: functional. The method, boiled down:
as §3

Assay [6] concerns Escherichia coli. In words: Antibacterial activity against Escherichia coli K12 PhoU wild type W3110 after 16 hrs by serial dilution method. The note with it: K12, 16 h. Type of assay: functional. In short, it runs like this:
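Serial twofold antibiotic dilutions in LB broth; log-phase inoculum 10⁶ to 10⁷ bacteria/ml; 16 h at 37°C. MIC was the lowest concentration with no visible growth. MBC was the concentration giving a 100-fold CFU drop below the seeded inoculum.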

Assay [7] relates to Escherichia coli.
Assay [8] relates to Escherichia coli. In words: Antibacterial activity against Escherichia coli K12 mutant JHU313 containing plasmid PhoU at 2 ug/ml after 48 hrs by disc diffusion method. Type of assay: functional. In short, it runs like this: as §3
The test system of assay [9] is Escherichia coli. This is another data set of the same source.
Assay [10] has as its system Escherichia coli. The source holds these as a separate data set.
The test system of assay [11] is Escherichia coli. In words: Antibacterial activity against Escherichia coli K12 mutant JHU313 containing plasmid vector at 2 ug/ml after 48 hrs by disc diffusion method. Type of assay: functional. In short, it runs like this:
as §3

Assay [12] deals with Escherichia coli. In words: Antibacterial activity against Escherichia coli K12 PhoU wild type W3110 at 2 ug/ml after 48 hrs by disc diffusion method. Type of assay: functional. In short, it runs like this: as §2
The test system of assay [13] is Escherichia coli. In words: Antibacterial activity against Escherichia coli K12 mutant JHU313 at 2 ug/ml after 48 hrs by disc diffusion method. Type of assay: functional. The method, boiled down: as §3
Assay [14] relates to Escherichia coli. In words: Antibacterial activity against Escherichia coli K12 mutant JHU313 after 16 hrs by serial dilution method. Type of assay: functional. The note with it: K12, 16 h. The method, boiled down:
as §1

Assay [15] concerns Escherichia coli. In words: Antibacterial activity against Escherichia coli K12 mutant JHU313 containing plasmid PhoU after 16 hrs by serial dilution method. Type of assay: functional. Particulars: K12, 16 h. In short, it runs like this: as §1
Assay [16] has as its system Escherichia coli. In words: Antibacterial activity against Escherichia coli K12 mutant JHU313 at 0.5 ug/ml after 48 hrs by disc diffusion method. Type of assay: functional. The method, boiled down:
as §3

In assay [17] the test system is Escherichia coli. In words: Antibacterial activity against Escherichia coli K12 containing PhoU mutant assessed as bacterial killing log phase at 3 ug/ml after 6 days. Type of assay: functional.
In assay [18] the test system is Escherichia coli. In words: Antibacterial activity against Escherichia coli K12 PhoU wild type W3110 assessed as cell count in log phase at […] after 6 days. Type of assay: functional, organism-based.
Assay [19] concerns Escherichia coli. In words: Antibacterial activity against Escherichia coli K12 PhoU wild type W3110 assessed as cell count in stationary phase at 2 mg/ml after 6 days.
In assay [20] the test system is Escherichia coli. In words: Antibacterial activity against Escherichia coli K12 containing PhoU mutant assessed as bacterial killing stationary phase at 2 mg/ml after 6 days.
The test system of assay [21] is Escherichia coli. In words: Antibacterial activity against Escherichia coli K12 mutant JHU313 containing plasmid vector at 12.5 ug/ml after 48 hrs by disc diffusion method. Type of assay: functional. The method, boiled down:
as §3

Assay [22] deals with Escherichia coli. In words: Antibacterial activity against Escherichia coli K12 mutant JHU313 containing plasmid vector at 25 ug/ml after 48 hrs by disc diffusion method. Type of assay: functional. The method, boiled down:
(§4)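 Kirby-Bauer paper-disc assay: log-phase E. coli (10⁸ bacteria) grown in LB broth, spread on LB agar for confluent growth; 7 mm nitrocellulose discs soaked with antibiotic solution at the listed concentration (μg/ml) placed on surface; incubated 37°C for 48 h; diameter of growth-inhibition zone measured in mm. Strain is the phoU transposon mutant transformed by electroporation with empty vector control.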

Assay [23] deals with Escherichia coli. In words: Antibacterial activity against Escherichia coli K12 mutant JHU313 containing plasmid PhoU at 12.5 ug/ml after 48 hrs by disc diffusion method. Type of assay: functional. The method, boiled down: as §3
Assay [24] deals with Escherichia coli. In words: Antibacterial activity against Escherichia coli K12 PhoU wild type W3110 at 12.5 ug/ml after 48 hrs by disc diffusion method. Type of assay: functional. The method, boiled down: (§5)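 Kirby-Bauer disc assay. Log-phase LB broth culture (10⁸ bacteria) was spread on LB agar for confluent growth. 7 mm nitrocellulose discs soaked in antibiotic solution at the listed concentration were placed on the agar. Inhibition zone diameter (mm) was measured after 48 h at 37°C.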

For assay [25], the system named is Escherichia coli. In words: Antibacterial activity against Escherichia coli K12 mutant JHU313 at 25 ug/ml after 48 hrs by disc diffusion method. Type of assay: functional. In short, it runs like this: as §3
Assay [26] concerns Escherichia coli. In words: Antibacterial activity against Escherichia coli K12 mutant JHU313 containing plasmid PhoU at 50 ug/ml after 48 hrs by disc diffusion method. Type of assay: functional. The method, boiled down:
as §3

The test system of assay [27] is Escherichia coli. In words: Antibacterial activity against Escherichia coli K12 mutant JHU313 at 50 ug/ml after 48 hrs by disc diffusion method. Type of assay: functional. In short, it runs like this:
as §3

Assay [28] concerns Escherichia coli. In words: Antibacterial activity against Escherichia coli K12 PhoU wild type W3110 at 25 ug/ml after 48 hrs by disc diffusion method. Type of assay: functional. The method, boiled down: as §5
The subject of assay [29] is Escherichia coli. In words: Antibacterial activity against Escherichia coli K12 mutant JHU313 containing plasmid vector at 50 ug/ml after 48 hrs by disc diffusion method. Type of assay: functional. The method, boiled down:
as §4

For assay [30], the system named is Escherichia coli. In words: Antibacterial activity against Escherichia coli K12 mutant JHU313 containing plasmid PhoU at 25 ug/ml after 48 hrs by disc diffusion method. Type of assay: functional. The method, boiled down: as §3
Assay [31] has as its system Escherichia coli. In words: Antibacterial activity against Escherichia coli K12 mutant JHU313 at 12.5 ug/ml after 48 hrs by disc diffusion method. Type of assay: functional. In short, it runs like this:
as §3

For assay [32], the system named is Escherichia coli. In words: Antibacterial activity against Escherichia coli K12 PhoU wild type W3110 at 50 ug/ml after 48 hrs by disc diffusion method. Type of assay: functional. The method, boiled down:
as §5

For orientation: MBC means the smallest concentration meeting the test's criterion for killing. A higher MBC goes with less potent killing. In general, MIC refers to the least concentration at which growth counts as inhibited. For the compound `COc1cc(Cc2cnc(N)nc2N)cc(OC)c1OC` [TRIMETHOPRIM], the MBC in [1] turned out to be 1 µg/mL (≈ 3.44 µM); in assay [6], 8 µg/mL (≈ 27.6 µM); in assay [14] it was 1 µg/mL (≈ 3.44 µM); in [15], 4 µg/mL (≈ 13.8 µM). Further, the minimal inhibitory concentration (MIC) in assay [1] came to 0.5 µg/mL (≈ 1.72 µM); in assay [6] it was 2 µg/mL (≈ 6.89 µM); in assay [14], 0.25 µg/mL (≈ 0.861 µM); in assay [15] it was 2 µg/mL (≈ 6.89 µM). The IZ came to 26 mm in [2], 40 mm in assay [7], 38 mm in [9] and 33 mm in [10]. For the same compound, the inhibition zone (IZ) in assay [3] stood at 24 mm; in assay [4], 36 mm; in [5], 32 mm; in assay [8], 36 mm; in [11] it was 44 mm; in assay [12], 30 mm. The values for the inhibition zone (IZ) in assay [13] and in assay [16] were 42 mm and 31 mm, respectively.

Regarding `NC(=O)c1cnccn1` [PYRAZINAMIDE], the CFU in assay [17] is on record as 1 10^6/ml; in assay [19], 6.7 10^6/ml. For the same compound, the outcome in [18] and in assay [20] was Active.

In the case of `CN(C)[C@@H]1C(O)=C(C(N)=O)C(=O)[C@@]2(O)C(O)=C3C(=O)c4c(O)cccc4[C@@](C)(O)[C@H]3C[C@@H]12` [TETRACYCLINE], the inhibition zone (IZ) in [21] amounted to 34 mm; in assay [22], 34 mm; in assay [23], 30 mm; in assay [24], 22 mm; in assay [25], 32 mm; in assay [26], 32 mm. In addition, the inhibition zone (IZ) was determined as 32 mm in [27]; 23 mm in [28]; 34 mm in [29]; 32 mm in assay [30]; 26 mm in assay [31]; 23 mm in assay [32].
